Most compounds without a hit are left out; they make up all but 5% or so of the library.
Beta cell apopt = beta cell apoptosis inhibition | 0.8% of 300,000 active | protection from apoptosis, % (concentration not given with the values) | INS-1E cytokine-induced death, ATP luminescence, 48 h; percent of positive-control rescue, neutral wells zero;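 active means Every replicate reaches about 75%, or at least half do and their mean reaches it too, limit read from the data; inconclusive means At least half of replicates reach the limit but their mean does not; inactive means Under half of replicates reach the limit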;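 further: 0% = cytokine-treated negative control wells and 100% = positive control rescue; higher means more ATP so stronger rescue from cytokine killing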
T cruzi inh = blocks replication of Trypanosoma cruzi. 1.4% of 300,000 active. T. cruzi beta-gal in NIH3T3, luminescence, 90 h. inhibition, % (test concentration not listed);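 active means mean inhibition across valid replicates above about 55%, limit read from the data; inconclusive means mean below that limit but half or more replicates reach it; inactive means mean below it, under half of replicates reach it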;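 further: signal also drops with host cell toxicity which is not excluded here; 0% = plate median of DMSO wells and 100% = zero luminescence signal; higher percent means less beta-gal luminescence so fewer parasites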
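Test system: β-gal T. cruzi (Tulahuen C4) inside NIH/3T3 cells / Quantity: 5,000 cells/well / Measured by: luminescence from GalScreen with 0.05% NP40, read after 60 min / Medium: DMEM plus 2% FBS / Measure: parasite load inhibition, % / Reagent: Tulahuen C4 trypomastigotes, 5000/well / Schedule: co-culture of at least 90 h after 3 h attachment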
UPR XBP1 act = adaptive UPR (XBP1) activation. CHO-XBP1 luciferase reporter, IRE1-XBP1 UPR activation, luminescence; percent of tunicamycin response, DMSO as zero. activation, % at 20 µM. 0.33% of 330,000 active. AID 463104;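 active means versus positive control, 20 µM dose yields 30% or more activation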;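 further: 100% = tunicamycin at 10 µg/mL and 0% = DMSO only wells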
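Material: CHO cell line with stable XBP1 luciferase reporter; schedule: 16-18 h cell attachment at 37 °C, then 6 h compound exposure; signal: glow luminescence from Steady-Glo reagent; medium: serum-containing F12 medium, 10% FBS; benchmarks: tunicamycin 10 µg/mL and vehicle-only wells; read-out: percent activation relative to tunicamycin reference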
UPR CHOP act = activators of apoptotic arm of unfolded protein response (CHOP). activation, % at 10 µM. CHO-CHOP luciferase reporter, UPR activation, luminescence; percent of tunicamycin response over DMSO baseline. 0.34% of 330,000 active;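 active means at 10 µM dose, activation of 40% or more, normalized to positive control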;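 further: 100% = tunicamycin at 10 µg/mL and 0% = DMSO alone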
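System: CHO-CHOP luciferase reporter cell line; amount: 500 cells/well; buffer or medium: F12 medium containing 10% fetal bovine serum; incubation: 6 h compound exposure at 37 °C after overnight seeding; measured by: luciferase luminescence after 10 min with Steady-Glo reagent; evaluation: % reporter activation, DMSO baseline versus tunicamycin full activation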
CSC inhib = cancer stem cell inhibition; cancer stem cell-like cells viability, luminescence; inhibition, % at 7.5 µM; 1.1% of 300,000 active; in the data active means inhibition above about 75%; inconclusive means no clear call, values can overlap the other calls; tested in HMLE shEcad cells
Mdm2 MdmX PPI = disrupts the human Mdm2-MdmX interaction; inhibition, % at 8 µM; O15151+Q00987; SaOS-2 split-luciferase Mdm2/MdmX complementation, luminescence; 3% of 330,000 active;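 active means inhibition of at least 50% at 8 µM in the primary screen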
Target sequence (O15151 whole entry, looked up): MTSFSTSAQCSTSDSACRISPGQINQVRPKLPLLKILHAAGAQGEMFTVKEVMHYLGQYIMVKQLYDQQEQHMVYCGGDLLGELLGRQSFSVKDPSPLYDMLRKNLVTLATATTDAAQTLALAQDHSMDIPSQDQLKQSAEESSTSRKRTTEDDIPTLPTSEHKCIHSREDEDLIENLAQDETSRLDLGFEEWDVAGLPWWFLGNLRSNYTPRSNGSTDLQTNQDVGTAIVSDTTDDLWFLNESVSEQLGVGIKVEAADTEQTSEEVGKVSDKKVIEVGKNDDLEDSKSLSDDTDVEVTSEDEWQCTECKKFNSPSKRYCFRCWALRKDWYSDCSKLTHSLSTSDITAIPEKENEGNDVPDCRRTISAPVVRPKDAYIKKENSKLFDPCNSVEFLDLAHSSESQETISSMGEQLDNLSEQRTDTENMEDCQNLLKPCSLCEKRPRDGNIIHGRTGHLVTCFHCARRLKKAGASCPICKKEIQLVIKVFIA
Target sequence (Q00987 whole entry, looked up): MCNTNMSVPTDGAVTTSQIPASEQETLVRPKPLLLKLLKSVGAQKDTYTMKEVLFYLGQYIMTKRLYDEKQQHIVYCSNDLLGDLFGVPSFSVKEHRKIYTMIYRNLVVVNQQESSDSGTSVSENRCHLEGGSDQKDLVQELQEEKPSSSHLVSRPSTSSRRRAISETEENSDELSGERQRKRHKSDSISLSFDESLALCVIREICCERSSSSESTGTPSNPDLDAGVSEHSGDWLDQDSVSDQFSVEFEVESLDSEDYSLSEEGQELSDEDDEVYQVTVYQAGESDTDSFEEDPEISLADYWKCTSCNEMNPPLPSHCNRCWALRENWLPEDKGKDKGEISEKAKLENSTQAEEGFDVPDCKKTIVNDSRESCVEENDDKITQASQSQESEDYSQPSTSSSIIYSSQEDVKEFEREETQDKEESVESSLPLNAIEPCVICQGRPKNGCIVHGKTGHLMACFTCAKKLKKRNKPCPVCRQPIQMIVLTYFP
Numbers without * were called inactive; u = inconclusive; x = not tested or not shown; + = active, no number.

SMILES | Beta cell apopt | T cruzi inh | UPR XBP1 act | UPR CHOP act | CSC inhib | Mdm2 MdmX PPI
Cc1ccc(Nc2nc(-c3ccncc3)cs2)cc1 | x | 70* | -3 | 5 | x | -79
COc1ccc(/C(C)=N/Nc2nc(C)cc(-c3ccccc3)n2)cc1 | 83* | 42 | 2 | 8 | 5 | 32
CCCc1cc2c(=O)c(-c3ccc4c(c3)OCCO4)coc2cc1OC(=O)c1ccco1 | 4 | 7 | 1 | 4 | 89* | -205
N=c1c2c(ncn1CCCO)Oc1cc(O)ccc1C2c1ccccc1 (centres undefined) | 1 | -25 | 2 | -1 | -18 | 7
NC(=O)C1CCN(C(=O)C(=O)c2cn(CC(=O)N3CCCCCC3)c3ccccc23)CC1 | 2 | 62* | -4 | -1 | 8 | -11
CC(C)(C)C(=O)Cn1ncc(N2CCCC2)c(Br)c1=O | 0 | -7 | -1 | 4 | -1 | 14
Cc1ccc2oc(C(=O)N3CCC(O)(c4cccc(C(F)(F)F)c4)CC3)c(C)c2c1 | x | 26 | -1 | 0 | 44 | -41
COc1ccc(C(=O)C2CCCN(Cc3c(C)[nH]c4ccccc34)C2)c(OC)c1 (centres undefined) | 6 | 62* | 4 | 1 | -2 | 15
Cc1c(C(=O)NCC2COc3ccccc3O2)oc2ccc(S(=O)(=O)N3CC(C)CC(C)C3)cc12 (centres undefined) | 8 | 63* | -5 | 2 | 30 | 39
COc1ccc(CCN(C)CC(=O)Nc2c(C)cc(C)cc2C)cc1OC | -1 | 61* | -7 | 4 | -3 | 14
O=C(c1ccco1)c1nnn(Cc2ccccc2)c1-c1ccccc1 | 4 | 15 | -3 | -2 | 78* | 12
Cc1ccc(Cl)cc1N1CCN(C(=O)c2ccc(CN3CCOCC3)cc2)CC1 | -1 | 56* | -3 | -1 | 48 | 12
CCCN1CCC(N(C)CCc2ccc(OC)c(OC)c2)CC1 | 1 | 56* | 0 | -2 | -1 | -16
Cc1cccc(NC(=O)CN(C)C(=O)/C=C/c2ccccc2)c1C | x | x | -4 | -1 | x | 30
Cc1cc(-c2nnc(CCC(=O)N(C)Cc3cccc4ccccc34)o2)no1 | 5 | -2 | -1 | 0 | 2 | 1
CC(=O)Cn1ncc(Br)c(Br)c1=O | x | 56* | x | x | x | x
CN(CC(O)CON=C1c2ccccc2-c2ccccc21)S(=O)(=O)c1ccc(Br)cc1 (centres undefined) | 8 | 44 | -1 | 0 | 98* | 16
CC(=O)C1=C(C)NC(SCC(=O)c2ccc(Cl)c(Cl)c2)=C(C#N)C1c1ccco1 (centres undefined) | 100* | 34 | 2 | 3 | 157* | 8
O=C1CCC2(CC1)NC(=O)N(c1ccccc1)N2 | -1 | 4 | -2 | -1 | -12 | 5
CCOCCCNC(=O)/C(C#N)=C/c1ccc([N+](=O)[O-])o1 | 2 | 74* | -7 | -6 | + | 21
COc1ccc(C2NC(=O)NC(C)=C2C(=O)OC2CCC(C)CC2)cc1 (centres undefined) | -3 | 17 | -2 | -3 | -9 | 33
O=C(Nc1ccc(Br)c2ccccc12)c1ccc2ccccc2c1O | 50 | -11 | x | x | 108* | x
Oc1ccc(-c2n[nH]c(C(F)(F)F)c2-c2ccccc2)c(O)c1 | 105* | -48 | -1 | -1 | -15 | 8
CC(NC(=O)CSc1nc2c(c(C(F)(F)F)n1)CCc1ccccc1-2)c1ccccc1 (centres undefined) | -1 | 49 | -5 | -2 | 6 | 12
c1ccc(-c2c(-c3ccccc3)n(Cc3ccco3)c3ncnc(NCCCn4ccnc4)c23)cc1 | 17 | 47 | 2 | 6 | 133* | 47
SMILES | Beta cell apopt | T cruzi inh | UPR XBP1 act | UPR CHOP act | CSC inhib | Mdm2 MdmX PPI
COc1ccc(-c2cn[nH]c2-c2ccc(O)cc2O)cc1OC | -1 | -2 | 1 | -1 | -10 | 35
CC(C)(C)C(=O)Nc1ccc(S(=O)(=O)N2CCC(c3nc4ccccc4[nH]3)CC2)cc1 | 12 | -22 | -2 | -1 | 7 | 5
O=[N+]([O-])c1ccc(O)c2ncccc12 | 97* | 74* | 6 | 6 | 82* | 46
CCCCn1c(=N)n(CC(O)COc2ccccc2)c2ccccc21 (centres undefined) | x | -6 | -2 | 2 | 4 | 49
Cc1ccc2[nH]c(C(=O)N/N=C/c3ccccc3C(=O)O)c(-c3ccccc3)c2c1 | x | -2 | 0 | 2 | x | 20
COc1ccc([C@H]2CC(=O)C=C(c3ccc4c(c3)OCCO4)C2)cc1 | -2 | x | -1 | 3 | 42 | -16
CCOc1ccc(CN2CCN(CC3=Cc4cccc(OC)c4OC3)CC2CCO)cc1 (centres undefined) | -5 | 56* | 4 | -1 | 3 | 7
COc1ccc(C(c2nnnn2Cc2ccccc2)N2CCN(c3nc4ccccc4s3)CC2)cc1 (centres undefined) | 2 | 64* | -5 | 2 | -1 | 28
Cc1ccc(S(=O)(=O)N(CC(O)CN2CCOCC2)c2cccc([N+](=O)[O-])c2)cc1 (centres undefined) | -8 | -5 | 1 | -1 | -15 | 8
COc1ccc(NC(=O)N(Cc2cc3ccc(OC)cc3[nH]c2=O)CC2CCCO2)cc1 (centres undefined) | 3 | -8 | -2 | 4 | -1 | 32
CCCCCCn1c(N2CCN(c3cccc(Cl)c3)CC2)nc2c1c(=O)[nH]c(=O)n2C | -4 | 51 | 14 | -1 | 24 | 47
Cc1ccc(S(=O)(=O)NC(=O)COc2cc(C)ccc2C(C)C)cc1 | -4 | 1 | -2 | 0 | -3 | 0
CCCCC(CC)C(=O)Nc1ncc([N+](=O)[O-])s1 (centres undefined) | 22 | 81* | 2 | 0 | 24 | 38
CC(C)CCNC(=O)C1CCC(CNS(=O)(=O)c2cccc3nsnc23)CC1 (centres undefined) | 4 | 56* | -1 | 2 | -12 | -4
O=C1NN(c2cccc(Br)c2)C(=O)/C1=C\c1ccccc1 | -17 | 8 | -1 | 4 | 109* | 13
COc1ccc(C(=O)N/C(=C/c2cccs2)C(=O)NN)cc1OC | -10 | -6 | 0 | 0 | -10 | -5
C=CCNc1nnc(-c2ccncc2)s1 | -4 | -5 | -2 | -2 | -3 | 3
CC1CCCN(c2ccc(C(=O)Nc3ccc4c(c3)OCO4)cc2[N+](=O)[O-])C1 (centres undefined) | 6 | 25 | 1 | 2 | 102* | 34
O=C1C=CC(=O)N1c1ccc(O)cc1 | -12 | 52 | -4 | 2 | 20 | -22
